Test results taken from ChEMBL document CHEMBL1144182, “Antimicrobial and cytotoxic arylazoenamines. Part III: antiviral activity of selected classes of arylazoenamines” (Bioorg Med Chem, 2008).
Calls of active or inactive are those of the source. The rule behind the calls is not given here.

System: not listed separately
Test: Cytotoxicity against mock-infected human MT4 cells assessed as reduction in cell viability after 96 hrs by MTT assay
Type: cell-based
Settings: not given
In short: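 Exponentially growing MT-4 cells seeded at 1 × 10^5 cells/mL in RPMI-1640 with 10% FCS, penicillin and streptomycin, with or without serial compound dilutions. Incubated at 37 °C, 5% CO2; viability read by MTT after 96 h. CC50 is the concentration reducing mock-infected cell viability by 50%.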

Row | SMILES | CC50 at 96 h [µM]
1 | Cc1ccc(/N=N/C=C2\CCCN2Cc2ccccc2)cc1 | 10
2 | c1ccc2c(/N=N\C3=C4CCCCN4CCC3)cccc2c1 | 12
3 | O=[N+]([O-])c1ccc(N2CCN(/C=C/N=N/c3ccccc3)CC2)cc1 | 41
4 | Brc1cccc(/N=N\C2=C3CCCCN3CCC2)c1 | 9
5 | CN1C=C(/N=N/c2c(F)c(F)c(F)c(F)c2F)CCC1 | > 100
6 | O=[N+]([O-])c1cccc(/N=N\C2=C3CCCN3CCC2)c1 | > 100
7 | COc1ccc(/N=N/C=C2\CCCN2C)cc1 | > 100
8 | CC(=O)c1ccc(N2CCN(/C=C/N=N/c3ccccc3)CC2)cc1 | 21

System: not listed separately
Test: Cytotoxicity against mock-infected MDBK cells assessed as reduction in cell viability after 96 hrs by MTT assay
Type: cell-based, Bos taurus
Settings: cattle
In short: (§1)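 Cytotoxicity run in parallel with the antiviral assays. MDBK seeded at 6 × 10^5 and BHK at 1 × 10^6 cells/mL in maintenance medium with or without serial compound dilutions. Incubated 48–96 h at 37 °C, 5% CO2, then viability read by MTT. CC50 is the concentration reducing mock-infected cell viability by 50%.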

Row | SMILES | CC50 at 96 h [µM]
9 | Cc1ccc(/N=N/C=C2\CCCN2Cc2ccccc2)cc1 | 22
10 | c1ccc2c(/N=N\C3=C4CCCCN4CCC3)cccc2c1 | > 100
11 | O=[N+]([O-])c1ccc(N2CCN(/C=C/N=N/c3ccccc3)CC2)cc1 | 20
12 | Brc1cccc(/N=N\C2=C3CCCCN3CCC2)c1 | 10
13 | CN1C=C(/N=N/c2c(F)c(F)c(F)c(F)c2F)CCC1 | > 100
14 | O=[N+]([O-])c1cccc(/N=N\C2=C3CCCN3CCC2)c1 | 68
15 | COc1ccc(/N=N/C=C2\CCCN2C)cc1 | 67
16 | CC(=O)c1ccc(N2CCN(/C=C/N=N/c3ccccc3)CC2)cc1 | 8

System: Bovine viral diarrhea virus 1
Test: Antiviral activity against BVDV infected in MDBK cells assessed as protection against virus-induced cytopathogenicity after 4 days by MTT assay
Type: functional, organism-based
Settings: Bovine viral diarrhea virus isolates and strains, 96 h
In short: (§2)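 MDBK (BVDV) or BHK-21 (YFV) cells were seeded at 3 × 10^4 or 5 × 10^4 cells/well respectively and grown overnight to confluent monolayers at 37 °C in 5% CO2. Monolayers were infected at m.o.i. 0.01 in serum-free medium. After 1 h, MEM Earle's with 1% FCS was added, with or without serial compound dilutions. After 3–4 days at 37 °C, viability was read by MTT. EC50 was taken as 50% protection from virus-induced cytopathogenicity.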

Row | SMILES | EC50 [µM]
17 | Cc1ccc(/N=N/C=C2\CCCN2Cc2ccccc2)cc1 | > 22
18 | c1ccc2c(/N=N\C3=C4CCCCN4CCC3)cccc2c1 | 6
19 | O=[N+]([O-])c1ccc(N2CCN(/C=C/N=N/c3ccccc3)CC2)cc1 | > 20
20 | Brc1cccc(/N=N\C2=C3CCCCN3CCC2)c1 | > 10
21 | CN1C=C(/N=N/c2c(F)c(F)c(F)c(F)c2F)CCC1 | > 100
22 | O=[N+]([O-])c1cccc(/N=N\C2=C3CCCN3CCC2)c1 | > 68
23 | COc1ccc(/N=N/C=C2\CCCN2C)cc1 | 18
24 | CC(=O)c1ccc(N2CCN(/C=C/N=N/c3ccccc3)CC2)cc1 | > 8

System: not listed separately
Test: Cytotoxicity against mock-infected BHK cells assessed as reduction in cell viability after 96 hrs by MTT assay
Type: cell-based, Mesocricetus auratus
Settings: hamster
In short: as §1

Row | SMILES | CC50 at 96 h [µM]
25 | Cc1ccc(/N=N/C=C2\CCCN2Cc2ccccc2)cc1 | 25
26 | c1ccc2c(/N=N\C3=C4CCCCN4CCC3)cccc2c1 | 20
27 | O=[N+]([O-])c1ccc(N2CCN(/C=C/N=N/c3ccccc3)CC2)cc1 | 48
28 | Brc1cccc(/N=N\C2=C3CCCCN3CCC2)c1 | 49
29 | CN1C=C(/N=N/c2c(F)c(F)c(F)c(F)c2F)CCC1 | > 100
30 | O=[N+]([O-])c1cccc(/N=N\C2=C3CCCN3CCC2)c1 | 95
31 | COc1ccc(/N=N/C=C2\CCCN2C)cc1 | 77
32 | CC(=O)c1ccc(N2CCN(/C=C/N=N/c3ccccc3)CC2)cc1 | 49

System: Yellow fever virus
Test: Antiviral activity against YFV infected in BHK21 cells assessed as protection against virus-induced cytopathogenicity after 4 days by MTT assay
Type: functional, organism-based
Settings: BHK-21, 96 h
In short: as §2

Row | SMILES | EC50 [µM]
33 | Cc1ccc(/N=N/C=C2\CCCN2Cc2ccccc2)cc1 | > 25
34 | c1ccc2c(/N=N\C3=C4CCCCN4CCC3)cccc2c1 | > 20
35 | O=[N+]([O-])c1ccc(N2CCN(/C=C/N=N/c3ccccc3)CC2)cc1 | 12
36 | Brc1cccc(/N=N\C2=C3CCCCN3CCC2)c1 | > 49
37 | CN1C=C(/N=N/c2c(F)c(F)c(F)c(F)c2F)CCC1 | > 100
38 | O=[N+]([O-])c1cccc(/N=N\C2=C3CCCN3CCC2)c1 | > 95
39 | COc1ccc(/N=N/C=C2\CCCN2C)cc1 | > 77
40 | CC(=O)c1ccc(N2CCN(/C=C/N=N/c3ccccc3)CC2)cc1 | > 49

System: not listed separately
Test: Cytotoxicity against mock-infected african green monkey Vero76 cells assessed as reduction in cell viability after 96 hrs by MTT assay
Type: cell-based, Vero
Settings: chlorocebus sabaeus

Row | SMILES | CC50 at 96 h [µM]
41 | Cc1ccc(/N=N/C=C2\CCCN2Cc2ccccc2)cc1 | 50
42 | c1ccc2c(/N=N\C3=C4CCCCN4CCC3)cccc2c1 | 90
43 | O=[N+]([O-])c1ccc(N2CCN(/C=C/N=N/c3ccccc3)CC2)cc1 | 45
44 | Brc1cccc(/N=N\C2=C3CCCCN3CCC2)c1 | > 100
45 | CN1C=C(/N=N/c2c(F)c(F)c(F)c(F)c2F)CCC1 | > 100
46 | O=[N+]([O-])c1cccc(/N=N\C2=C3CCCN3CCC2)c1 | > 100
47 | COc1ccc(/N=N/C=C2\CCCN2C)cc1 | 100
48 | CC(=O)c1ccc(N2CCN(/C=C/N=N/c3ccccc3)CC2)cc1 | 11

System: Coxsackievirus B2
Test: Antiviral activity against CVB2 infected in Vero76 cells assessed as reduction in virus plaque formation after 4 days by MTT assay
Type: functional, organism-based
Settings: Enterovirus B, Vero 76, 96 h

Row | SMILES | EC50 [µM]
49 | Cc1ccc(/N=N/C=C2\CCCN2Cc2ccccc2)cc1 | 8
50 | c1ccc2c(/N=N\C3=C4CCCCN4CCC3)cccc2c1 | > 90
51 | O=[N+]([O-])c1ccc(N2CCN(/C=C/N=N/c3ccccc3)CC2)cc1 | 14
52 | Brc1cccc(/N=N\C2=C3CCCCN3CCC2)c1 | 18
53 | CN1C=C(/N=N/c2c(F)c(F)c(F)c(F)c2F)CCC1 | > 100
54 | O=[N+]([O-])c1cccc(/N=N\C2=C3CCCN3CCC2)c1 | 54
55 | COc1ccc(/N=N/C=C2\CCCN2C)cc1 | 5
56 | CC(=O)c1ccc(N2CCN(/C=C/N=N/c3ccccc3)CC2)cc1 | > 11

System: Respiratory syncytial virus
Test: Antiviral activity against RSV infected in Vero76 cells assessed as reduction in virus plaque formation after 4 days by MTT assay
Type: functional, organism-based
Settings: human respiratory syncytial virus, Vero 76, 96 h

Row | SMILES | EC50 [µM]
57 | Cc1ccc(/N=N/C=C2\CCCN2Cc2ccccc2)cc1 | > 50
58 | c1ccc2c(/N=N\C3=C4CCCCN4CCC3)cccc2c1 | > 90
59 | O=[N+]([O-])c1ccc(N2CCN(/C=C/N=N/c3ccccc3)CC2)cc1 | 13
60 | Brc1cccc(/N=N\C2=C3CCCCN3CCC2)c1 | > 100
61 | CN1C=C(/N=N/c2c(F)c(F)c(F)c(F)c2F)CCC1 | > 100
62 | O=[N+]([O-])c1cccc(/N=N\C2=C3CCCN3CCC2)c1 | > 100
63 | COc1ccc(/N=N/C=C2\CCCN2C)cc1 | > 100
64 | CC(=O)c1ccc(N2CCN(/C=C/N=N/c3ccccc3)CC2)cc1 | 0.9

System: Poliovirus 1
Test: Antiviral activity against Sb1 virus infected in Vero76 cells assessed as reduction in virus plaque formation after 4 days by MTT assay
Type: functional, organism-based
Settings: Enterovirus C, Sabin, Vero 76, 96 h

Row | SMILES | EC50 [µM]
65 | Cc1ccc(/N=N/C=C2\CCCN2Cc2ccccc2)cc1 | > 50
66 | c1ccc2c(/N=N\C3=C4CCCCN4CCC3)cccc2c1 | > 90
67 | O=[N+]([O-])c1ccc(N2CCN(/C=C/N=N/c3ccccc3)CC2)cc1 | > 45
68 | Brc1cccc(/N=N\C2=C3CCCCN3CCC2)c1 | > 100
69 | CN1C=C(/N=N/c2c(F)c(F)c(F)c(F)c2F)CCC1 | > 100
70 | O=[N+]([O-])c1cccc(/N=N\C2=C3CCCN3CCC2)c1 | 60
71 | COc1ccc(/N=N/C=C2\CCCN2C)cc1 | > 100
72 | CC(=O)c1ccc(N2CCN(/C=C/N=N/c3ccccc3)CC2)cc1 | > 11

System: Human immunodeficiency virus 1
Test: Antiviral activity against HIV1 infected in MT4 cells assessed as virus-induced cytopathogenicity after 4 days
Type: functional, organism-based
Settings: not given

Row | SMILES | Activity
73 | Cc1ccc(/N=N/C=C2\CCCN2Cc2ccccc2)cc1 | inactive
74 | c1ccc2c(/N=N\C3=C4CCCCN4CCC3)cccc2c1 | inactive
75 | O=[N+]([O-])c1ccc(N2CCN(/C=C/N=N/c3ccccc3)CC2)cc1 | inactive
76 | Brc1cccc(/N=N\C2=C3CCCCN3CCC2)c1 | inactive
77 | CN1C=C(/N=N/c2c(F)c(F)c(F)c(F)c2F)CCC1 | inactive
78 | O=[N+]([O-])c1cccc(/N=N\C2=C3CCCN3CCC2)c1 | inactive
79 | COc1ccc(/N=N/C=C2\CCCN2C)cc1 | inactive
80 | CC(=O)c1ccc(N2CCN(/C=C/N=N/c3ccccc3)CC2)cc1 | inactive

System: Vaccinia virus
Test: Antiviral activity against VV infected in Vero76 cells assessed as reduction in virus plaque formation after 4 days by MTT assay
Type: functional, organism-based
Settings: Orthopoxvirus vaccinia; Vero 76

Row | SMILES | Activity
81 | Cc1ccc(/N=N/C=C2\CCCN2Cc2ccccc2)cc1 | inactive
82 | c1ccc2c(/N=N\C3=C4CCCCN4CCC3)cccc2c1 | inactive
83 | O=[N+]([O-])c1ccc(N2CCN(/C=C/N=N/c3ccccc3)CC2)cc1 | inactive
84 | Brc1cccc(/N=N\C2=C3CCCCN3CCC2)c1 | inactive
85 | CN1C=C(/N=N/c2c(F)c(F)c(F)c(F)c2F)CCC1 | inactive
86 | O=[N+]([O-])c1cccc(/N=N\C2=C3CCCN3CCC2)c1 | inactive
87 | COc1ccc(/N=N/C=C2\CCCN2C)cc1 | inactive
88 | CC(=O)c1ccc(N2CCN(/C=C/N=N/c3ccccc3)CC2)cc1 | inactive

System: Vesicular stomatitis virus
Test: Antiviral activity against VSV infected in Vero76 cells assessed as reduction in virus plaque formation after 4 days by MTT assay
Type: functional, organism-based
Settings: Vero 76

Row | SMILES | Activity
89 | Cc1ccc(/N=N/C=C2\CCCN2Cc2ccccc2)cc1 | inactive
90 | c1ccc2c(/N=N\C3=C4CCCCN4CCC3)cccc2c1 | inactive
91 | O=[N+]([O-])c1ccc(N2CCN(/C=C/N=N/c3ccccc3)CC2)cc1 | inactive
92 | Brc1cccc(/N=N\C2=C3CCCCN3CCC2)c1 | inactive
93 | CN1C=C(/N=N/c2c(F)c(F)c(F)c(F)c2F)CCC1 | inactive
94 | O=[N+]([O-])c1cccc(/N=N\C2=C3CCCN3CCC2)c1 | inactive
95 | COc1ccc(/N=N/C=C2\CCCN2C)cc1 | inactive
96 | CC(=O)c1ccc(N2CCN(/C=C/N=N/c3ccccc3)CC2)cc1 | inactive
